Measured values published in ChEMBL document CHEMBL2177091, “Spirocyclic sulfamides as β-secretase 1 (BACE-1) inhibitors for the treatment of Alzheimer's disease: utilization of structure based drug design, WaterMap, and CNS penetration studies to identify centrally efficacious inhibitors” (J Med Chem, 2012).

Assays:
[1] = Ratio of free drug concentration in brain to free drug concentration in plasma in FVB/N mouse at 10 mg/kg, sc after 60 mins; assay type: ADME, organism-based; parameters: dose 10 mg/kg, route subcutaneous; details: brain and plasma (free concentrations), read-out: K(p,uu,brain)
How it was run: (§1)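 Mice dosed 10 mg/kg subcutaneously; plasma and brain exposures taken at 60 min. Unbound fractions determined by equilibrium dialysis.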

Plasma = experiment: Fraction unbound in FVB/N mouse plasma at 1 uM after 6 hrs by equilibrium dialysis; assay type: ADME, cell-free
[2] = Ratio of drug uptake in brain to plasma in FVB/N mouse at 10 mg/kg, sc after 60 mins; assay type: ADME, organism-based; parameters: dose 10 mg/kg, route subcutaneous; details: brain and plasma, read-out: BPR; how it was run: as §1
[3] = Intrinsic clearance in rat liver microsomes; assay type: ADME, Microsome; details: read-out: CLH
in vitro = details: human, liver microsomes

Row | SMILES | Kp uu at 1 h [1] | Cp(f) (Plasma) | Kp at 1 h [2] | CLint scaled [3] [mL/min/kg] | CLint scaled (in vitro) [mL/min/kg]
1 | CC(C)Oc1cccc(CN2CC[C@@]3(C[C@@H]2C)CN(C)S(=O)(=O)N3c2cccc(F)c2)c1 | 0.65 | 0.036 | 0.97 | > 65.5 | > 19
2 | CCOc1cc(CN2CC[C@@]3(C[C@@H]2C)CN(C)S(=O)(=O)N3c2cccc(F)c2)ccc1O | – | – | – | – | 79.9
3 | CCc1n[nH]c2ccc(CN3CC[C@@]4(C[C@@H]3C)CN(C)S(=O)(=O)N4c3cccc(F)c3)cc12 | – | – | – | – | 74.2
4 | C[C@H]1C[C@]2(CCN1Cc1ccc(O)c(Cl)c1)CN(C)S(=O)(=O)N2c1cccc(F)c1 | – | – | – | – | 173
5 | CC(C)Oc1cccc(CN2CC[C@]3(CNS(=O)(=O)N3c3cccc(F)c3)C[C@@H]2C)c1 | 0.22 | 0.041 | 0.67 | > 65.5 | > 19
6 | C[C@H]1C[C@]2(CCN1Cc1ccc3[nH]ccc3c1)CN(C)S(=O)(=O)N2c1cccc(F)c1 | – | – | – | – | 175
7 | CC(=O)Nc1ccc(CN2CC[C@@]3(C[C@@H]2C)CN(C)S(=O)(=O)N3c2cccc(F)c2)cc1 | – | – | – | – | > 300
8 | CC(C)Oc1cc(CN2CC[C@@]3(C[C@@H]2C)CN(C)S(=O)(=O)N3c2cccc(F)c2)ccc1O | 0.27 | 0.17 | 0.35 | 59.7 | 15.4
9 | C[C@H]1C[C@]2(CCN1Cc1ccc(O)cc1)CN(C)S(=O)(=O)N2c1cccc(F)c1 | – | – | – | – | 152
